# Results: ChEMBL document CHEMBL3286129, “Optimization of peptidomimetic boronates bearing a P3 bicyclic scaffold as proteasome inhibitors” (Eur J Med Chem, 2014)
# Active and inactive are the calls of the source. The calls are words filed in the database; no cut-off is given here.
# Tests used:
# [1] = molecular target: T1, Proteasome component C5 (Homo sapiens, UniProt P20618); experiment: Inhibition of PGPH-like activity of 20S proteasome in human erythrocytes using Z-Leu-Leu-Glu-AMC as substrate by fluorescence assay
# T1 sequence (P20618 whole entry): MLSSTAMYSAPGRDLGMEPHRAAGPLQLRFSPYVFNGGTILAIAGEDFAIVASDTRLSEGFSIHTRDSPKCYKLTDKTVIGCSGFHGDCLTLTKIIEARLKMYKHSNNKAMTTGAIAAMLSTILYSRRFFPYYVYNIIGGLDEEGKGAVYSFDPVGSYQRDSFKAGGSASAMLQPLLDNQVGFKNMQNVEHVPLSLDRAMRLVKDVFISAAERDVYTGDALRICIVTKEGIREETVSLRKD
# Outline: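 Human 20S proteasome 0.004 mg/mL, 30 °C, 50 mM Tris pH 7.5 with 25 mM KCl, 10 mM NaCl, 1 mM MgCl2, 0.03% SDS, 5% DMSO. Ki from 4-parameter IC50 fit of progress curves, corrected to zero substrate via Km. Mean of three.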
# [2] = molecular target: Chymotrypsinogen A (Bos taurus, UniProt P00766); experiment: Inhibition of bovine pancreatic alpha-chymotrypsin using Suc-Leu-Leu-Val-Tyr-AMC as substrate by fluorescence assay
# Outline: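 Enzyme incubated at 20 °C in 50 mM Tris pH 8.0, 100 mM NaCl, 5 mM EDTA, 7.5% DMSO with varied inhibitor concentrations. Substrate hydrolysis followed for 10 min. Ki from progress curves; mean of three determinations.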
# [3] = molecular target: Proteasome Macropain subunit (Homo sapiens) (UniProt P49721); experiment: Inhibition of trypsin-like activity of 20S proteasome in human erythrocytes using Boc-Leu-Arg-Arg-AMC as substrate by fluorescence assay; assay type: cell-based
# Outline: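 Human 20S proteasome 0.0025 mg/mL at 30 °C in 50 mM Tris pH 7.4, 50 mM NaCl, 0.5 mM EDTA, 0.03% SDS, 7.5% DMSO. Varied inhibitor concentrations; AMC release monitored continuously for 10 min, ex 380/em 460 nm. Ki derived from progress-curve IC50 fit.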
# [4] = Cytotoxicity against human melanoma cells assessed as cell growth at 10 uM relative to control; assay type: functional; details: read-out: Activity
# Outline: (§1)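 Single-concentration screen against a panel of human cancer cell lines. Each value is the mean percent growth across the cell lines of that tumour subpanel.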
# [5] = Cytotoxicity against human prostate cancer cells assessed as cell growth at 10 uM relative to control; assay type: functional; details: Cancer cell lines, read-out: Activity; outline: as §1
# [6] = Cytotoxicity against human renal cancer cells assessed as cell growth at 10 uM relative to control; assay type: functional; details: Cancer cell lines, read-out: Activity; outline: as §1
# [7] = Cytotoxicity against human CNSC cells assessed as cell growth at 10 uM relative to control; assay type: functional; details: read-out: Activity; outline: as §1
# [8] = Cytotoxicity against human NSCLC cells assessed as cell growth at 10 uM relative to control; assay type: functional; details: read-out: Activity; outline: as §1
# [9] = molecular target: T2, Proteasome Macropain subunit MB1 (Homo sapiens) (UniProt P28074); experiment: Inhibition of chymotrypsin-like activity of 20S proteasome in human erythrocytes using Suc-Leu-Leu-Val-Tyr-AMC as substrate at 20 uM by fluorescence assay relative to control
# T2 sequence (whole entry): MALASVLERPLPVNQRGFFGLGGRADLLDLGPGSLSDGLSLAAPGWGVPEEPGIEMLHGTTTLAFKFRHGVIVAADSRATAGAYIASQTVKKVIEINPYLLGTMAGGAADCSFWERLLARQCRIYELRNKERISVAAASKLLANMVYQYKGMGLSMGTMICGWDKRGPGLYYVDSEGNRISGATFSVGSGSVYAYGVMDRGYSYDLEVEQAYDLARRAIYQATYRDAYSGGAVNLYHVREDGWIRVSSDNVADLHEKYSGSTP
# Outline: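 Single inhibitor concentration, equivalent DMSO as negative control. AMC fluorescence read at ex 380/em 460 nm; percent inhibition of ChT-L activity.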
# [10] = molecular target: T3, Proteasome Macropain subunit MB1 (Homo sapiens, UniProt P28074); experiment: Inhibition of chymotrypsin-like activity of 20S proteasome in human erythrocytes using Suc-Leu-Leu-Val-Tyr-AMC as substrate by fluorescence assay
# T3 sequence (P28074 whole entry): T2 sequence (whole entry)
# [11] = Cytotoxicity against human ovarian cancer cells assessed as cell growth at 10 uM relative to control; assay type: functional; details: Cancer cell lines, read-out: Activity; outline: as §1
# [12] = Cytotoxicity against human colon cancer cells assessed as cell growth at 10 uM relative to control; assay type: functional; details: Cancer cell lines, read-out: Activity; outline: as §1
# [13] = Cytotoxicity against human leukemia cells assessed as cell growth at 10 uM relative to control; assay type: functional; details: read-out: Activity; outline: as §1
# [14] = Cytotoxicity against human breast cancer cells assessed as cell growth at 10 uM relative to control; assay type: functional; details: Cancer cell lines, read-out: Activity; outline: as §1
# Sequence of Proteasome Macropain subunit (Homo sapiens) (P49721 whole entry): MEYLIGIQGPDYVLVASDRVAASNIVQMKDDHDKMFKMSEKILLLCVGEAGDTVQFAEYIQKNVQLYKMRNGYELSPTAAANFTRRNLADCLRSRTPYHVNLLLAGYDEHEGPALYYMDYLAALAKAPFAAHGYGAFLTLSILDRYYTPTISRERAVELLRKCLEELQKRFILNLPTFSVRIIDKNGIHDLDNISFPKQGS
structure (smiles),measurement,setting,value
COc1cc2ccn(CC(=O)N[C@@H](CC(C)C)B(O)O)c(=O)c2cc1OC,Ki,[1],Not Active
same,Ki,[2],Not Active
same,inhibition,[3],inactive
same,growth at 10 µM,[4],104%
same,growth at 10 µM,[5],100%
same,growth at 10 µM,[6],98.5%
same,growth at 10 µM,[7],99.6%
same,growth at 10 µM,[8],102%
same,inhibition,[9],> 40%
same,Ki,[10],Not Active
same,growth at 10 µM,[11],103%
same,growth at 10 µM,[12],104%
same,growth at 10 µM,[13],98.8%
same,growth at 10 µM,[14],99%
